From publication PMC6099444 (Journal of Clinical Pharmacology, 2018)
Entries after “also recorded” stand apart in the source; their conditions may differ.

Columns and labels:
Assay type in all cases: in vivo, human
serum uric acid = assay: Serum uric acid pharmacodynamics in adult male subjects with gout; conditions: verinurad 10 mg, allopurinol 300 mg, once daily for 7 days, alone or combined
Method in brief: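 Adult males with gout received a once-daily oral xanthine oxidase inhibitor 300 mg, a urate reabsorption inhibitor 10 mg, or both for 7 days each in a randomized crossover sequence. Fasted overnight before sampling. Serum was drawn days 7, 14, 21 predose to 24 h postdose, with extra predose points day 1, and uric acid measured by a central lab. Read-out is maximum % change from time-matched day −1 baseline.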

[1] = Plasma pharmacokinetics, phase 1b multiple-dose drug-drug interaction study; conditions: for plasma exposure on coadministration, result in words: verinurad: with allopurinol 300 mg, colchicine: with verinurad 10 mg
Method in brief: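 Adult males with gout were randomized 1:1 to two sequences. They took a once-daily oral xanthine oxidase inhibitor 300 mg or urate reabsorption inhibitor 10 mg alone (days 1–7), both (days 8–14), then the other agent (days 15–21). Fasted overnight, no food 4 h postdose. Plasma was sampled days −1, 7, 14, 21 predose to 24 h. Parent and metabolite were measured by LC-MS/MS (methanol precipitation, isotope internal standards). Noncompartmental Tmax, Cmax, AUC0‐24; geometric LS mean ratio combo/alone.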

Urine pharmacokinetics = conditions: for Ae0‐24: urine; for Ae0‐24 / CLR0‐24: geometric LS mean (95% CI)
urine uric acid = assay: Urine uric acid pharmacodynamics; conditions: for CLUR, Mean (SD) / FEUA, Mean (SD) / AeUR, Change From Baseline (%) / CLUR, Change From Baseline (%) / FEUA, Change From Baseline (%) / AeUR, Mean (SD) / AeUR, %Change From Baseline / CLUR, %Change From Baseline / FEUA, %Change From Baseline: ALLO 300 mg or both; for AeUR, Change From Baseline (%) / CLUR, Change From Baseline (%) / FEUA, Change From Baseline (%) / AeUR, %Change From Baseline / CLUR, %Change From Baseline / FEUA, %Change From Baseline: mean (SD)
Method in brief: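 Total-catch urine was collected days 1, 7, 8, 14, 21 in intervals from 0–1 to 22–24 h postdose. Water: 240 mL on waking and at 22 h, 160 mL frequently postdose. Uric acid and creatinine were assayed centrally. AeUR = concentration × volume; CLUR = AeUR/plasma urate AUC same interval; fractional excretion = (CLUR/CrCl) × 100; rate = AeUR/interval hours. % change uses time-matched day −1 baseline.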

[2] = VERU 10 mg + ALLO 300 mg compared with allopurinol alone
[3] = VERU 10 mg + ALLO 300 mg compared with allopurinol alone, plasma
[4] = treatment ALLO 300 mg once daily
[5] = treatment VERU 10 mg + ALLO 300 mg once daily
[6] = 0‐ to 12‐hour interval, VERU 10 mg
[7] = 0‐ to 12‐hour interval, multiple daily doses VERU 10 mg
[8] = 0‐ to 24‐hour interval, VERU 10 mg
[9] = 12‐ to 24‐hour interval, VERU 10 mg
[10] = VERU 10 mg + ALLO 300 mg compared with allopurinol alone, plasma, listed as oxypurinol
[11] = treatment VERU 10 mg once daily

| Ae0‐24 (Urine pharmacokinetics; [4]) | Ae0‐24 (Urine pharmacokinetics; [5]) | SMILES | maximum decrease in serum urate (serum uric acid) [%] | CLUR, Mean (SD) (urine uric acid; [6]) | FEUA, Mean (SD) (urine uric acid; [6]) | AeUR, Change From Baseline (%) (urine uric acid; [6]) | CLUR, Change From Baseline (%) (urine uric acid; [6]) | FEUA, Change From Baseline (%) (urine uric acid; [6]) | AeUR, Mean (SD) (urine uric acid; [7]) | AeUR, Mean (SD) (urine uric acid; [8]) | CLUR, Mean (SD) (urine uric acid; [8]) | FEUA, Mean (SD) (urine uric acid; [8]) | AeUR, %Change From Baseline (urine uric acid; [8]) | CLUR, %Change From Baseline (urine uric acid; [8]) | FEUA, %Change From Baseline (urine uric acid; [8]) | CLUR, Mean (SD) (urine uric acid; [9]) | FEUA, Mean (SD) (urine uric acid; [9]) | AeUR, Change From Baseline (%) (urine uric acid; [9]) | CLUR, Change From Baseline (%) (urine uric acid; [9]) | FEUA, Change From Baseline (%) (urine uric acid; [9]) | also measured |
| --- | --- | --- | --- | --- | --- | --- | --- | --- | --- | --- | --- | --- | --- | --- | --- | --- | --- | --- | --- | --- | --- |
| 25.4 (22.1‐29.2) mg | 22.7 (19.2‐26.9) mg | Oc1ncnc2[nH]ncc12 [Allopurinol, allopurinol] | 43 | 6.50 (1.18) mL/min | 4.06 (0.47) % | −46.8 (7.3) % | −6.0 (12.0) % | −9.7 (9.2) % | 231 (45) mg | 363 (73) mg | 5.00 (1.13) mL/min | 3.69 (0.59) % | −47.4 (7.6) % | −8.50 (14.8) % | −12.0 (12.2) % | 3.62 (1.30) mL/min | 3.19 (0.62) % | −45.4 (14.5) % | −9.4 (23.2) % | −7.6 (14.6) % | AUC on coadministration of verinurad, result in words [1, 2]: unaffected; also recorded: unaltered; increase in Cmax on coadministration of verinurad [1, 3]: 33%; Cmax ([1]; treatment ALLO 300 mg once daily, plasma, geometric LS mean (95% CI)): 1.13 (0.89‐1.43) μg/mL; decrease in 24 hr fractional excretion of urate compared with baseline (urine uric acid; 0-24 h, allopurinol 300 mg): 12.0%; decrease in CLUR compared with baseline (urine uric acid; 0-24 h, allopurinol 300 mg): 8.5%; decrease in 24‐hour AeUR compared with baseline (urine uric acid; 0-24 h, allopurinol 300 mg alone or with verinurad 10 mg): 47.4%; decrease in rate of uric acid excretion (urine uric acid; 2‐3 hour urine collection interval postdose, allopurinol 300 mg): 46%; maximum rate of uric acid excreted in urine compared with the maximum observed baseline rate (urine uric acid; highest mean rate, 2‐3 hour urine collection interval postdose (combination 2‐3 and 3‐4 hour), verinurad 10 mg, allopurinol 300 mg): −46% |
|  |  | COc1cc2c(c(OC)c1OC)-c1ccc(OC)c(=O)cc1[C@@H](NC(C)=O)CC2 [Colchicine, colchicine, reference compound] |  |  |  |  |  |  |  |  |  |  |  |  |  |  |  |  |  |  | plasma exposure on coadministration, result in words [1]: unaltered |
| 231 (216‐248) mg | 275 (262‐290) mg | O=c1[nH]c(=O)c2c[nH]nc2[nH]1 [Oxypurinol, oxypurinol] |  |  |  |  |  |  |  |  |  |  |  |  |  |  |  |  |  |  | decrease in AUC on coadministration of verinurad [1, 3]: 38%; decrease in Cmax on coadministration of verinurad [1, 3]: 32%; decrease in AUC on coadministration of verinurad [1, 10]: approximately 38%; decrease in Cmax on coadministration of verinurad [1, 10]: approximately 32%; Cmax ([1]; male, human, plasma, oral, 300 mg): 12800 ng/mL; increase in renal clearance on coadministration of verinurad (Urine pharmacokinetics; [2]): 93%; increase in urinary excretion on coadministration of verinurad (Urine pharmacokinetics; [2]): 19% |
|  | 67.2 (51.7‐87.4) μg | CC(C)(Sc1ccncc1-c1ccc(C#N)c2ccccc12)C(=O)O [Verinurad] | 51 | 16.3 (4.57) mL/min | 11.6 (3.77) % | 21.4 (23.3) % | 153 (77.0) % | 160 (96.6) % | 490 (71) mg | 739 (84) mg | 11.5 (2.74) mL/min | 9.19 (3.28) % | 9.9 (21.5) % | 122 (105) % | 77.4 (36.0) % | 6.74 (0.96) mL/min | 5.88 (1.78) % | 4.2 (48.0) % | 95.5 (148) % | 49.9 (21.9) % | plasma exposure on coadministration, result in words [1]: unaffected; CLR0‐24 (Urine pharmacokinetics; [5]): 9.75 (7.73‐12.3) mL/min; CLR0‐24 (Urine pharmacokinetics; [11]): 9.28 (7.43‐11.6) mL/min; Ae0‐24 (Urine pharmacokinetics; [11]): 66.8 (51.8‐86.1) μg; AeUR, Mean (SD) (urine uric acid; [9]): 250 (52) mg |
